Active and inactive are the calls of the source. The calls are words filed in the database; no cut-off is given here.
What was measured:
[1] = MRT (0 to 3 hrs) in NCI-H1975 tumor bearing nude mouse model serum at 1 mg/kg, iv; assay type: ADME, organism-based
[2] = Toxicity in BALB/c nude mouse xenografted with human NCI-H1975 cells assessed as diarrhea at 1 to 2 mg/kg administered ip, qd for 2 weeks; conditions: in vivo, 336 h
[3] = Drug distribution in NCI-H1975 tumor bearing nude mouse model assessed as tumor to kidney ratio of triptolide metabolite at 2 mg/kg, iv by LC-MS analysis; assay type: ADME, organism-based; conditions: in vivo
How it was run: (§1)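 NCI-H1975 xenograft mice, tumors about 500 mm3, 3 per group, fasted 12 h with water available. Given 2 mg/kg iv and sacrificed 1 h later. Heart, liver, lung, kidney and tumor weighed and flash-frozen. 1.0 g tissue homogenized in 2.0 mL saline, methanol-precipitated, reconstituted. Parent, triptolide succinate and triptolide measured by LC-MS; tumor/organ ratios calculated.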

NCI-H460 [4] = test: Induction of apoptosis in human NCI-H460 cells assessed as early apoptotic cells at 1 uM measured after 48 hrs by Annexin V-FITC/PI staining method (reference value: 3.26%); assay type: functional
NCI-H460 [5] = test: Induction of apoptosis in human NCI-H460 cells assessed as viable cells at 20 uM measured after 48 hrs by Annexin V-FITC/PI staining method (reference value: 86.7%); assay type: functional; conditions: read-out: Activity
[6] = Drug distribution in NCI-H1975 tumor bearing nude mouse model assessed as tumor to lung ratio of triptolide metabolite at 2 mg/kg, iv by LC-MS analysis; assay type: ADME, organism-based; conditions: in vivo; how it was run: as §1
[7] = Toxicity in BALB/c nude mouse xenografted with human NCI-H1975 cells assessed as loss of body weight at 1 to 2 mg/kg administered ip, qd for 2 weeks measured every 3 days; conditions: in vivo, 336 h
SW-620 = test: Cytotoxicity against human SW-620 cells incubated for 72 hrs by MTT assay; assay type: functional, cell-based; conditions: SW-620, 72 h
How it was run: (§2)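 Cells seeded at 4000/well, incubated overnight, then exposed to a range of concentrations, or DMSO vehicle, for 72 h. MTT (5 mg/mL solution) added for 4 h and formazan dissolved in DMSO. Absorbance read at 570 nm, and IC50 derived from the curves. Tumor lines were grown in RPMI 1640; HUVEC, HaCaT and LO2 were grown in DMEM, each with 10% FBS at 37 °C and 5% CO2.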

[8] = Toxicity in BALB/c nude mouse xenografted with human NCI-H1975 cells assessed as morphological change in kidney at 1 to 2 mg/kg administered ip, qd for 2 weeks; conditions: in vivo, 336 h
[9] = Toxicity in BALB/c nude mouse xenografted with human NCI-H1975 cells assessed as decreased spermatogenic cells at 2 mg/kg administered ip, qd for 2 weeks; conditions: in vivo, 336 h
NCI-H460 [10] = test: Down regulation of RNA polymerase II in human NCI-H460 cells measured after 48 hrs by Western blotting analysis; assay type: functional, cell-based
How it was run: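 NCI-H460 cells treated for 48 h, harvested by trypsinization and lysed on ice in NP-40 buffer (50 mmol/L Tris pH 8.0, 150 mmol/L NaCl, 1% NP-40). Protein quantified by BCA and resolved by SDS-PAGE. Blots probed for RNA Pol II (1:1000), with GAPDH as loading control, and detected by chemiluminescence.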

[11] = Toxicity in BALB/c nude mouse xenografted with human NCI-H1975 cells assessed as reduction of cytoplasmic vacuoles at 2 mg/kg administered ip, qd for 2 weeks; conditions: in vivo, 336 h
NCI-H1975 [12] = test: Cytotoxicity against human NCI-H1975 cells transfected with OE overexpressing Glut1assessed as decrease in cell viability incubated for 72 hrs by MTT assay; assay type: functional, cell-based; conditions: NCI-H1975, 72 h
How it was run: (§3)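 Stable Glut-1 knockdown (KD1, KD2, vector KD V) or overexpression (OE, vector OE V) NCI-H1975 cells made by 12 h lentiviral infection, 72 h culture, then 14 days puromycin selection; Glut-1 confirmed by Western blot. Cells seeded at 4000/well overnight, dosed over a concentration range or DMSO for 72 h. MTT read at 570 nm; IC50 from ≥3 replicates.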

[13] = Drug distribution in NCI-H1975 tumor bearing nude mouse model assessed as tumor to heart ratio of triptolide metabolite at 2 mg/kg, iv by LC-MS analysis; assay type: ADME, organism-based; conditions: in vivo; how it was run: as §1
[14] = Toxicity in BALB/c nude mouse xenografted with human NCI-H1975 cells assessed as irregular spermatogenic tubules at 2 mg/kg administered ip, qd for 2 weeks; conditions: in vivo, 336 h
[15] = Cytotoxicity against HUVEC transfected with OE V overexpressing Glut1assessed as decrease in cell viability incubated for 72 hrs by MTT assay; assay type: toxicity, cell-based; conditions: human, HUVEC cells transfected with OE V overexpressing Glut1
How it was run: (§4)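 HUVEC kept in DMEM with 10% FBS, made to overexpress Glut-1 (OE) or carry vector (OE V) by lentiviral infection and puromycin selection for 14 days, with Western blot check. Seeded at 4000 cells/well, treated over a concentration range or DMSO for 72 h, then MTT at 570 nm. IC50 taken from at least three replicates.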

NCI-H1975 [16] = test: Cytotoxicity against Glut1 knocked down human NCI-H1975 cells transfected with KD2 assessed as decrease in cell viability incubated for 72 hrs by MTT assay; assay type: functional, cell-based; conditions: NCI-H1975, 72 h; how it was run: as §3
[17] = Toxicity in BALB/c nude mouse xenografted with human NCI-H1975 cells assessed as morphological change in lung at 1 to 2 mg/kg administered ip, qd for 2 weeks; conditions: in vivo, 336 h
NCI-H460 [18] = test: Induction of apoptosis in human NCI-H460 cells assessed as necrotic cells at 20 uM measured after 48 hrs by Annexin V-FITC/PI staining method (reference value: 1.62%); assay type: functional
[19] = Cytotoxicity against HUVEC transfected with OE overexpressing Glut1assessed as decrease in cell viability incubated for 72 hrs by MTT assay; assay type: toxicity, cell-based; conditions: human, HUVEC cells transfected with OE overexpressing Glut1; how it was run: as §4
HCT-116 = test: Cytotoxicity against human HCT-116 cells incubated for 72 hrs by MTT assay; assay type: functional, cell-based; conditions: HCT-116, 72 h; how it was run: as §2
NCI-H460 [20] = test: Induction of apoptosis in human NCI-H460 cells assessed as late apoptotic cells at 20 uM measured after 48 hrs by Annexin V-FITC/PI staining method (reference value: 8.47%); assay type: functional
[21] = Drug distribution in NCI-H1975 tumor bearing nude mouse model assessed as tumor to liver ratio of triptolide metabolite at 2 mg/kg, iv by LC-MS analysis; assay type: ADME, organism-based; conditions: in vivo; how it was run: as §1
[22] = Cytotoxicity against human HaCaT cells incubated for 72 hrs by MTT assay; assay type: toxicity, cell-based; how it was run: as §2
NCI-H460 [23] = test: Induction of apoptosis in human NCI-H460 cells assessed as late apoptotic cells at 50 uM measured after 48 hrs by Annexin V-FITC/PI staining method (reference value: 8.47%); assay type: functional

MRT last [1]: 33.6 min | Ratio [3]: 18.8 | Ratio [6]: 15.5 | Ratio [13]: 7.3 | Ratio [21]: 9.3
Structure (SMILES): CC(C)[C@]12O[C@H]1[C@@H]1O[C@]13[C@]1(O[C@H]1C[C@H]1C4=C(CC[C@@]13C)C(=O)OC4)[C@@H]2OC(=O)CCC(=O)O[C@H]1C(O)O[C@H](CO)[C@@H](O)[C@@H]1O (stereo not given in full)
Activity [2]: Non-Toxic | Activity (NCI-H460 [4]): 7.09% | viability at 20 µM (NCI-H460 [5]): 32.6% | Activity [7]: Non-Toxic | IC50 (SW-620): 1.73 µM | Activity [8]: Non-Toxic | Activity [9]: Toxic | Activity (NCI-H460 [10]): Active | Activity [11]: Toxic | IC50 (NCI-H1975 [12]): 2.44 µM | Activity [14]: Toxic | IC50 at 72 h [15]: 9.22 µM | IC50 (NCI-H1975 [16]): 11.6 µM | Activity [17]: Non-Toxic | Activity (NCI-H460 [18]): 4.89% | IC50 at 72 h [19]: 3.17 µM | IC50 (HCT-116): 1.95 µM | Activity (NCI-H460 [20]): 27.4% | IC50 at 72 h [22]: 6.54 µM | Activity (NCI-H460 [23]): 21.4%
